Measured values from ChEMBL document CHEMBL1150775, “Synthesis and evaluation of estrogen agonism of diaryl 4,5-dihydroisoxazoles, 3-hydroxyketones, 3-methoxyketones, and 1,3-diketones: a compound set forming a 4D molecular library” (J Med Chem, 2008).
Values joined by “and” are separate entries in the source; they are usually repeats but may differ in a detail not shown here. Identical values can stand only once.

Key:
[1] = target: Estrogen receptor beta (Homo sapiens) (UniProt Q92731); experiment: Activation of human estrogen receptor beta expressed in HEK293 cells at 10 uM beta-galactosidase reporter gene assay relative to 3,17-beta-estradiol; assay type: cell-based
Sequence of Estrogen receptor beta (Homo sapiens) (Q92731 whole entry): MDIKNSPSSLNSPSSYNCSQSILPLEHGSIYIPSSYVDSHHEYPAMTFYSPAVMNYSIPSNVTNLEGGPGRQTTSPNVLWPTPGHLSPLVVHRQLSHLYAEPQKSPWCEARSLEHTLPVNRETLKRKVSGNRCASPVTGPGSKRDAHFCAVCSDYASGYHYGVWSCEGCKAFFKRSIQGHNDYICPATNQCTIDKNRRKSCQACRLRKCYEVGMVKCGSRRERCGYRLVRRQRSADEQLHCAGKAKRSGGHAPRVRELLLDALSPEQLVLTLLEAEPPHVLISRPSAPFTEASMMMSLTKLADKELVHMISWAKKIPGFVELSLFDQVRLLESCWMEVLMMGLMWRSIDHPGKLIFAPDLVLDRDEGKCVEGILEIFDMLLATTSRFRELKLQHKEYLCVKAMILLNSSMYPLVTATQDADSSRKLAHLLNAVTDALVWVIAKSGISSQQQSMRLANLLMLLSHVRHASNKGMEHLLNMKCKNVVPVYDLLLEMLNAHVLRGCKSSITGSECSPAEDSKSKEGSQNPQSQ
In short: (§1)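 HEK293 cells seeded a day ahead in phenol-free DMEM with 5% delipidated FBS. Calcium phosphate transfection for 4 h with 5 ng ERα or ERβ expression vector, 75 ng pERE2TATA-LUC reporter and 20 ng pCMVβ control. Test compound at 10 µM (vehicle 0.1% v/v) for 24 h. Luciferase normalized to β-galactosidase. Activity = 100% × (test − vehicle)/(10 nM E2 − vehicle). Mean of ≥3 independent transfections.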

[2] = target: T1, Estrogen receptor (Homo sapiens) (UniProt P03372); experiment: Activation of human estrogen receptor alpha expressed in HEK293 cells at 10 uM by beta-galactosidase reporter gene assay relative to 3,17 beta-estradiol; assay type: cell-based; in short: as §1
T1 sequence (whole entry): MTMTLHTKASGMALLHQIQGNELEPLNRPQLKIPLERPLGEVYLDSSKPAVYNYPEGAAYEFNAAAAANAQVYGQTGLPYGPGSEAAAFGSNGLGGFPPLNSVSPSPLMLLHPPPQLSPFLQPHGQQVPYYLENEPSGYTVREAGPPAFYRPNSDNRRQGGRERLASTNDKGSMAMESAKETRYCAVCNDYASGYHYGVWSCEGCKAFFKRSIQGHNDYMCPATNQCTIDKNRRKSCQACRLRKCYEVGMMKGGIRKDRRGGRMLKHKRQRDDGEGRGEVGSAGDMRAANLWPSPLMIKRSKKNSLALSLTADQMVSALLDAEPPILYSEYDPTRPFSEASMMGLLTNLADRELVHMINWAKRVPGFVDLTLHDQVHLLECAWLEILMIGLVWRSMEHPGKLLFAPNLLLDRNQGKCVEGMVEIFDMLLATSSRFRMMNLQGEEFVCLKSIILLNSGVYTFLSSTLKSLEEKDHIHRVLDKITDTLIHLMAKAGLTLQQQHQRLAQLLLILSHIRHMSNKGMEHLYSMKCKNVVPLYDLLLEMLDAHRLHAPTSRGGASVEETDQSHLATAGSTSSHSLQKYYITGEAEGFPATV

Compound | Activity [1] | Activity [2]
O=C(CCc1ccccc1)CC(O)Cc1ccccc1 (stereo unspecified) | 0.4% | 12.8%
c1ccc(CC2=NOC(c3ccccc3)C2)cc1 (stereo unspecified) | 34.4% | 19.6%
O=C(CC(=O)Cc1ccccc1)Cc1ccccc1 | 0.1% | 4.3%
c1ccc(CC2=NOC(Cc3ccccc3)C2)cc1 (single isomer, unassigned; 14b) | 0.3% | 0%
CS(C)=C(C(=O)CCCc1ccccc1)C(=O)Cc1ccccc1 | -1.7% | 3.7%
Oc1ccc(CC2CC(CCc3ccccc3O)=NO2)cc1 (single isomer, unassigned; 75b) | 0.6% | 6.2%
COC(CC(=O)Cc1ccc(F)cc1)Cc1cccc2ccccc12 (single isomer, unassigned; 62b) | -0.5% | 4.5%
COc1ccccc1CC(CC(=O)Cc1ccc2ccccc2c1)OC (stereo unspecified) | 0.1% | 0.2%
Oc1ccc(CC2CC(CCc3ccccc3O)=NO2)cc1 (single isomer, unassigned; 75a) | 2.5% | 20.4%
COC(CC(=O)Cc1cccc2ccccc12)Cc1cccc2ccccc12 (single isomer, unassigned; 64a) | -0.5% | 5.6%
COc1ccc(CC(O)CC(=O)CCc2ccccc2)cc1 (single isomer, unassigned; 54a) | -0.8% | 1.6%
c1ccc(CCCC2=NOC(Cc3ccccc3)C2)cc1 (stereo unspecified) | 13.6% | 31.3%
c1ccc(CCC2CC(c3ccccc3)=NO2)cc1 (single isomer, unassigned; 10a) | 8.5% | 22.8%
O=C(CC(O)Cc1ccccc1)c1ccccc1 (stereo unspecified) | 16.9% | 5.3%
c1ccc(CCC2CC(c3ccccc3)=NO2)cc1 (single isomer, unassigned; 10b) | -6% | 1.1%
O=C(CCCc1ccccc1)CC(=O)CCc1ccccc1 | -1.5% | 6.1%
O=C(CCc1ccccc1)CC(O)CCc1ccccc1 (stereo unspecified) | 1% | 16.2%

Compound | Activity [1] | Activity [2]
c1ccc(CCCC2=NOC(Cc3ccccc3)C2)cc1 (single isomer, unassigned) | 5.1% | 28.1%
c1ccc(CCC2=NOC(c3ccccc3)C2)cc1 (single isomer, unassigned; 12b) | 8.1% | 11.2%
c1ccc(CCCC2=NOC(CCc3ccccc3)C2)cc1 (stereo unspecified) | 15.5% | 67.6%
c1ccc(CCC2CC(Cc3ccccc3)=NO2)cc1 (stereo unspecified) | 1.2% | 7%
COC(CC(=O)CCc1ccccc1)Cc1ccccc1 (stereo unspecified) | 1.3% | 9.9%
COC(CC(=O)CCc1ccccc1)Cc1ccc2ccccc2c1 (stereo unspecified) | 12.4% | 30.4%
O=C(CC(O)CCc1ccccc1)c1ccccc1 (stereo unspecified) | 15.4% | 13%
COc1ccc(CC(CC(=O)CCc2ccccc2)OC)cc1 (stereo unspecified) | 4% | 28.5%
Oc1ccc(CCC2=NOC(Cc3ccccc3)C2)cc1 (single isomer, unassigned) | 41.5% | 24.3%
O=C(CCc1ccccc1)CC(=O)CCc1ccccc1 | 0.3% | 0.6%
COC(CCc1ccccc1)CC(=O)CCc1ccccc1 (stereo unspecified) | 19.5% | 14.5%
COc1ccccc1CC(CC(=O)Cc1ccc2ccccc2c1)OC (single isomer, unassigned) | 0.3% | 0.3%
O=C(CC(=O)c1ccccc1)Cc1ccccc1 | 9.7% | 5.4%
CS(C)=C(C(=O)Cc1ccccc1)C(=O)c1ccccc1 | 5.8% | -1.2%
Oc1ccc(CC2CC(CCc3ccccc3)=NO2)cc1 (single isomer, unassigned; 69b) | 42.4% | 105%
c1ccc(CC2CC(c3ccccc3)=NO2)cc1 (stereo unspecified) | 12.8% and 6.6% | 
c1ccc(CCCC2=NOC(c3ccccc3)C2)cc1 (stereo unspecified) | 17.2% and -3.1% | 
